High-throughput results (PubChem BioAssay)
Compounds with a hit are over-represented: about 3.1% of the library has one in this group of screens.
UHRF1 binding: UHRF1 methyl-DNA binding inhibition. inhibition, % at 4.4 µM. 370,000 tested, 0.75% active. Q96T88. UHRF1 binding to methylated oligo, TR-FRET; in the data active means inhibition above about 21%;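 further: UHRF1 SRA domain binding a hemimethylated CpG hairpin DNA probe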
ABHD5-PLIN5 inh: ABHD5-PLIN5 protein interaction inhibition; Q00G26+Q8WTS1; Split G. princeps luciferase complementation, luminescence, 4 h; inhibition, % at 4 µM; 360,000 tested, 0.78% active;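 active means inhibition above the mean inhibition across every tested compound plus 3 SD, cut at about 22% in these data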
LEDGF integ inh: blocks HIV-1 LEDGF/p75-dependent DNA integration; TR-FRET IN-LEDGF/p75 DNA integration, Eu/Cy5; inhibition, % at 3.7 µM; 370,000 tested, 0.64% active; AID 743269;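 active means inhibition above the screen-wide mean plus 3 SD, cut at about 13% in these data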;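 further: signal is the Cy5 over europium emission ratio at 671 and 618 nm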
RBBP9 inhibitor: human RBBP9 hydrolase inhibition. 220,000 tested, 0.2% active. recombinant RBBP9, FP-Rh probe fluorescence polarization. AID 1515. inhibition, % at 7.94 µM;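 active means inhibition above the campaign mean of all tested compounds plus 3 SD, cut at about 14% in these data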
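Measured by: FP readout at 525/598 nm; material: recombinant human RBBP9; also added: Serine-hydrolase probe FP-Rh, 375 nM pre-mixing; medium: Tris buffer pH 8.0, NaCl, Pluronic; replication: one well per compound; doses: one concentration, 7.94 µM nominal, 0.794% DMSO; timing: preincubation 30 min plus labeling 45 min at 25 °C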
PRMT1 inh: PRMT1 (human) inhibition, primary screen; Q99873; recombinant PRMT1, activity-based probe fluorescence polarization; 370,000 tested, 1.3% active; inhibition, % at 2.79 µM;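 active means inhibition above about 21% made by adding two undisclosed values, limit read from the data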
Target sequence (Q99873 whole entry, looked up): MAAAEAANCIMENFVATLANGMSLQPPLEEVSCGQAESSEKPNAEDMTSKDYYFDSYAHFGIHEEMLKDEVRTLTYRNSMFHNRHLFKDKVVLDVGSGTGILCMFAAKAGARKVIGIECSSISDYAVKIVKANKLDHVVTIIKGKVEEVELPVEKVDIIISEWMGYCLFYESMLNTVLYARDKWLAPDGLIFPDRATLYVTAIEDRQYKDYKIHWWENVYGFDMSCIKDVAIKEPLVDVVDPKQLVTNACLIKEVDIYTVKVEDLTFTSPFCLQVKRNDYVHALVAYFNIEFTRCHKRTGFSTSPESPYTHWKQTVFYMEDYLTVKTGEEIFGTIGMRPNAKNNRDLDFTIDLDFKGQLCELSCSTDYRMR
MBD2 DNA inh: inhibitors of human MBD2 binding to methylated oligonucleotide. Q9UBB5. TR-FRET. inhibition, % at 4.4 µM. 370,000 tested, 0.31% active. AID 686964; in the data active means inhibition above about 13%
PRMT1 confirm: PRMT1 (human) inhibition, FP confirmation; 3,300 tested, 42% active; recombinant His-PRMT1, activity-based probe fluorescence polarization; shares compounds with PRMT1 inh; inhibition, % at 2.79 µM;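 active means mean inhibition across replicates above the hit cutoff derived for the earlier primary screen, cut at about 22% in these data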
UHRF1 ctr MBD2: inhibits human UHRF1 binding to methylated oligonucleotide, MBD2 counter-screen; inhibition, % at 4.4 µM; shares compounds with MBD2 DNA inh; 1,000 tested, 25% active; TR-FRET; AID 720530; in the data active means inhibition above about 21%;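 further: UHRF1 SRA domain binding a labeled hemimethylated CpG hairpin DNA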
MBD2 confirm: confirmation of human MBD2-DBD methylated oligonucleotide binding inhibitors | shares compounds with MBD2 DNA inh | 1,000 tested, 26% active | inhibition, % at 4.4 µM | TR-FRET MBD2-DBD binding to methylated oligonucleotide
IN multimer act: HIV-1 integrase multimerization activation, counter-screen; shares compounds with LEDGF integ inh; TR-FRET HIV-1 integrase multimerization, biochemical; activation, % at 7.7 µM; 2,000 tested, 17% active; AID 1053131; in the data active means activation above about 8.9%
TRFRET interf: optically interferes with TR-FRET readout in LEDGF counter-screen; 2,000 tested, under 10 active; shares compounds with LEDGF integ inh; inhibition, % at 7.7 µM; TR-FRET optical interference counterscreen, HIV-1 IN multimerization;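 active means inhibition above the mean over all tested compounds plus 3 SD, which no compound reached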
IN-LEDGF confirm: confirmation of HIV-1 LEDGF/p75-dependent integration inhibitors | shares compounds with LEDGF integ inh | TR-FRET LEDGF/p75-dependent HIV-1 integration, biochemical | inhibition, % at 3.7 µM | 2,000 tested, 36% active
A number is an active result; n = inactive; x = no result given. Unless noted, no stated cut-off is given here; in the data, active means inhibition above about 14%; inactive means the rest.

SMILES	UHRF1 binding	ABHD5-PLIN5 inh	LEDGF integ inh	RBBP9 inhibitor	PRMT1 inh	MBD2 DNA inh	PRMT1 confirm	UHRF1 ctr MBD2	MBD2 confirm	IN multimer act	TRFRET interf	IN-LEDGF confirm
Cc1ccccc1SCC(=O)Nc1ccc(N2CCOCC2)cc1	n	n	n	n	n	n	x	x	x	x	x	x
CC(C)C[C@@H](CN1CCC[C@H]1CN1C(=O)C(=O)NC[C@@H]1Cc1ccc(O)cc1)N1C[C@H](Cc2ccccc2)N(CC2CCCCC2)C(=O)C1=O	25	n	n	x	n	17	x	n	n	x	x	x
Cc1[nH][nH]c(=O)c1C(c1cc(Br)ccc1O)c1c(C)[nH][nH]c1=O	n	n	n	x	n	53.4	x	n	n	x	x	x
COc1ccc(CCNC(=O)c2cc(S(=O)(=O)N3CCOCC3)ccc2N2CCCC2)cc1OC	n	n	n	x	n	n	x	x	x	x	x	x
O=C(O)c1ccc(NS(=O)(=O)c2ccc3c(c2)C2C=CCC2C(c2ccccc2F)N3)cc1 (stereo not drawn)	n	n	43.1	n	47.3	n	n	x	x	17.2	n	32.7
C=CCC12C=C(OC)C(=O)C(C1=O)C1c3ccccc3CC12 (stereo not drawn)	n	x	n	x	n	n	x	x	x	x	x	x
CCCCCCC12C(=Cc3cc(C)ccc31)c1ccccc1C(CC(=O)NCc1ccccc1)N2C(=O)OC (stereo not drawn)	54	x	n	x	n	29	x	n	n	x	x	x
CC[C@H]1C=C[C@@H](C(=O)NS(=O)(=O)c2ccc(C)cc2)N(C(C)=O)C1	n	x	n	x	n	n	x	x	x	x	x	x
CC(=O)OCCCNc1cc(SCc2ccco2)c2nonc2c1[N+](=O)[O-]	59.2	n	66.2	n	54.0	13.5	n	n	n	n	n	24.2
O=C(O)/C=C/C(=O)N1N=C(c2ccco2)CC1c1ccco1 (stereo not drawn)	n	n	51.3	x	43.1	n	n	x	x	n	n	n
COC(=O)C[C@H]1C[C@H]2c3cc(NS(=O)(=O)c4ccc(OC)cc4)ccc3O[C@H]2[C@H](CO)O1	n	n	n	x	n	20.6	x	n	n	x	x	x
Cc1ccc(/C=C/C(=O)c2ccc(C)cc2)cc1	n	n	n	n	n	n	x	x	x	x	x	x
CCCCNC(=O)c1ccc2nc(-c3ccco3)c(-c3ccco3)nc2c1	27.9	n	49.9	n	41.5	n	48.1	x	x	n	n	33.3
O=C(NNC(=O)c1cccc2ccccc12)c1ccc(Cl)c(Cl)c1	n	n	n	x	n	66	x	n	n	x	x	x
O=C(Nc1ccc(N2CCOCC2)cc1)c1ccc2nc(-c3ccco3)c(-c3ccco3)nc2c1	n	n	n	n	n	n	x	x	x	x	x	x
NCCN1CCN(S(=O)(=O)c2ccc3c(c2)CCN3C(=O)C2CCC2)CC1	n	x	n	x	n	n	x	x	x	x	x	x
COc1cc2[nH]c(Cl)c([N+](=O)[O-])c2cc1OC	n	n	48.7	n	30.3	n	n	x	x	n	n	n
C/C=C/COC(=O)c1[nH]c2c(c1C)C(=O)CC(c1ccco1)C2 (stereo not drawn)	n	n	18.3	n	42.7	n	n	x	x	n	n	21.1
Cc1ccc(C(=O)NC2CCS(=O)(=O)C2)cc1S(=O)(=O)N1CCOCC1 (stereo not drawn)	n	n	n	n	n	n	x	x	x	x	x	x
O=C(CNc1ccc2ccccc2c1)N/N=C/c1ccccn1	n	n	n	n	n	n	x	x	x	x	x	x
